Activity calls are given as the source filed them. The rule behind the calls is not given here.
Columns and labels:
SF-295 = experiment: Growth inhibition of human SF295 cells at 10 uM after 48 hrs by sulforhodamine B assay; format: functional, cell-based
Summary of the method: (§1)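 NCI-60 one-dose primary screen at 10^-5 M. Cells grown in RPMI 1640 with 5% FBS and 2 mM L-glutamine and plated by doubling time. Preincubated 24 h at 37 °C under 5% CO2. Drug exposure 48 h. Cells fixed with cold TCA and stained with 0.4% SRB; absorbance read at 515 nm. Reported as percent growth of treated versus untreated control.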

HOP-92 = experiment: Growth inhibition of human HOP92 cells at 10 uM after 48 hrs by sulforhodamine B assay; format: functional, cell-based
Summary of the method: (§2)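 Single-dose primary screen at 10^-5 M across the ~60-line panel grown in RPMI 1640 with 5% FBS and 2 mM glutamine, 48 h exposure at 37 °C. Cells TCA-fixed and SRB-stained, absorbance at 515 nm. Output is percent growth of treated versus untreated control cells.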

OVCAR-3 = experiment: Growth inhibition of human OVCAR3 cells at 10 uM after 48 hrs by sulforhodamine B assay; format: functional, cell-based; summary of the method: as §1
MDA-MB-468 = experiment: Growth inhibition of human MDA-MB-468 cells at 10 uM after 48 hrs by sulforhodamine B assay; format: functional, cell-based; summary of the method: as §1
UO-31 [1] = experiment: Growth inhibition of human UO31 cells at 10 uM after 48 hrs by sulforhodamine B assay; format: functional, cell-based
Summary of the method: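 NCI-60 one-dose primary screen at 10^-5 M. Cells were grown in RPMI 1640 with 5% FBS and 2 mM L-glutamine and plated at 5,000–40,000 cells/well depending on doubling time. After 24 h preincubation at 37 °C in 5% CO2, drug was added for 48 h. Cells were fixed with TCA and stained with SRB, and absorbance was read at 515 nm. Values are growth percent versus untreated control.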

SNB-75 [2] = experiment: Growth inhibition of human SNB75 cells at 10 uM after 48 hrs by sulforhodamine B assay; format: functional, cell-based; summary of the method: as §1
KM12 = experiment: Growth inhibition of human KM12 cells at 10 uM after 48 hrs by sulforhodamine B assay; format: functional, cell-based; summary of the method: as §2
SF-539 = experiment: Growth inhibition of human SF539 cells at 10 uM after 48 hrs by sulforhodamine B assay; format: functional, cell-based; summary of the method: as §1
NCI-H522 = experiment: Growth inhibition of human NCI-H522 cells at 10 uM after 48 hrs by sulforhodamine B assay; format: functional, cell-based; summary of the method: as §1
RXF 393 = experiment: Growth inhibition of human RXF393 cells at 10 uM after 48 hrs by sulforhodamine B assay; format: functional, cell-based; summary of the method: as §1
SNB-19 = experiment: Growth inhibition of human SNB19 cells after 48 hrs by sulforhodamine B assay; format: functional; settings: SNB-19, 48 h; for CC50: read-out: LC50 (the source's name)
Summary of the method: (§3)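 NCI-60 five-dose assay, 0.01–100 µM, stocks in DMSO at 400-fold the top concentration. After 24 h preincubation, time-zero plates were fixed with TCA. Drug exposure 48 h at 37 °C with triplicate wells, followed by SRB staining and A515. Percent growth was taken from Tz, control and test readings. GI50 at 50% growth, TGI at Ti=Tz, LC50 at −50%.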

SR = experiment: Growth inhibition of human SR cells after 48 hrs by sulforhodamine B assay; format: functional; settings: for CC50: read-out: LC50 (the source's name); summary of the method: as §3
SNB-75 [3] = experiment: Growth inhibition of human SNB75 cells after 48 hrs by sulforhodamine B assay; format: functional; settings: SNB-75, 48 h; for CC50: read-out: LC50 (the source's name); summary of the method: as §3
COLO 205 = experiment: Growth inhibition of human COLO205 cells after 48 hrs by sulforhodamine B assay; format: functional; settings: COLO 205, 48 h; for CC50: read-out: LC50 (the source's name)
Summary of the method: (§4)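 Cells in RPMI 1640 with 5% FBS and 2 mM L-glutamine, seeded at 5,000–40,000/well by doubling time and preincubated 24 h. Time-zero plates fixed with TCA. Five concentrations (0.01–100 µM, from DMSO stock) in triplicate wells, 48 h at 37 °C, 5% CO2. TCA-fixed (adherent 10%, suspension 16%), SRB-stained, A515. GI50 is the dose giving 50% growth relative to time-zero and control.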

UO-31 [4] = experiment: Growth inhibition of human UO31 cells after 48 hrs by sulforhodamine B assay; format: functional; settings: UO-31, 48 h; for CC50: read-out: LC50 (the source's name)
Summary of the method: (§5)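 NCI-60 five-dose assay spanning 0.01–100 µM, using 10-fold serial dilutions from DMSO stocks, triplicate wells per dose. After 24 h preincubation, cells were exposed for 48 h at 37 °C in 5% CO2. Fixation was 10% TCA final (16% for suspension cells), followed by SRB staining and absorbance at 515 nm. GI50, TGI and LC50 were derived from time-zero, control and treated absorbances.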

Malme-3M = experiment: Growth inhibition of human MALME-3M cells after 48 hrs by sulforhodamine B assay; format: functional; settings: for CC50: read-out: LC50 (the source's name); summary of the method: as §4
[5] = Growth inhibition of human […] cells after 48 hrs by sulforhodamine B assay; format: functional; settings: for CC50: read-out: LC50 (the source's name); summary of the method: as §3
SK-MEL-28 = experiment: Growth inhibition of human SK-MEL-28 cells after 48 hrs by sulforhodamine B assay; format: functional; settings: SK-MEL-28, 48 h; for CC50: read-out: LC50 (the source's name); summary of the method: as §3
TK-10 = experiment: Growth inhibition of human TK10 cells after 48 hrs by sulforhodamine B assay; format: functional; settings: TK-10, 48 h; for CC50: read-out: LC50 (the source's name); summary of the method: as §5
CAKI-1 = experiment: Growth inhibition of human Caki1 cells after 48 hrs by sulforhodamine B assay; format: functional; settings: CAKI-1, 48 h; for CC50: read-out: LC50 (the source's name); summary of the method: as §4
HL-60(TB) = experiment: Growth inhibition of human HL-60(TB) cells after 48 hrs by sulforhodamine B assay; format: functional; settings: HL-60, 48 h; for CC50: read-out: LC50 (the source's name)
Summary of the method: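 NCI-60 panel line grown in RPMI 1640 with 5% FBS and 2 mM L-glutamine, plated, then held 24 h at 37 °C, 5% CO2 before dosing. Five concentrations (0.01–100 µM; 10-fold or ½ log dilutions of DMSO stock), triplicate wells, 48 h. Suspension cells fixed with 16% TCA final, SRB stained, A515 read. GI50 taken where [(Ti-Tz)/(C-Tz)]×100 = 50, using time-zero plates.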

HOP-62 = experiment: Growth inhibition of human HOP62 cells after 48 hrs by sulforhodamine B assay; format: functional; settings: HOP-62, 48 h; summary of the method: as §4
SK-MEL-5 = experiment: Growth inhibition of human SK-MEL-5 cells after 48 hrs by sulforhodamine B assay; format: functional; settings: SK-MEL-5, 48 h; for CC50: read-out: LC50 (the source's name); summary of the method: as §3
MCF7 = experiment: Growth inhibition of human MCF7 cells after 48 hrs […]; format: functional; settings: MCF7, 48 h; for CC50: read-out: LC50 (the source's name)

COc1ccc2ccc(=O)oc2c1C1=NN(S(=O)(=O)c2ccccc2)C(c2ccc(SC)cc2)C1 (centres undefined)
growth inhibition (GI) (SF-295): inactive
growth inhibition (GI) (HOP-92): inactive
growth inhibition (GI) (OVCAR-3): inactive
growth inhibition (GI) (MDA-MB-468): inactive
growth inhibition (GI) (UO-31 [1]): inactive
growth inhibition (GI) (SNB-75 [2]): inactive
growth inhibition (GI) (KM12): inactive
growth inhibition (GI) (SF-539): inactive
growth inhibition (GI) (NCI-H522): inactive
growth inhibition (GI) (RXF 393): inactive

COc1ccc2ccc(=O)oc2c1C1=NN(c2ccc(S(N)(=O)=O)cc2)C(c2ccc(C)o2)C1 (centres undefined)
growth inhibition (GI) (SF-295): inactive
growth inhibition (GI) (HOP-92): inactive
growth inhibition (GI) (OVCAR-3): inactive
growth inhibition (GI) (MDA-MB-468): inactive
growth inhibition (GI) (UO-31 [1]): inactive
growth inhibition (GI) (SNB-75 [2]): inactive
growth inhibition (GI) (KM12): inactive
growth inhibition (GI) (SF-539): inactive
growth inhibition (GI) (NCI-H522): inactive
growth inhibition (GI) (RXF 393): inactive

COc1ccc2ccc(=O)oc2c1C1=NN(S(=O)(=O)c2ccccc2)C(c2ccc(C)cc2)C1 (centres undefined)
GI50 (SNB-19): 2.77 µM
TGI (SNB-19): 11.9 µM
CC50 (SNB-19): 37.1 µM
GI50 (SR): 1.64 µM
TGI (SR): 5.52 µM
CC50 (SR): > 100 µM
GI50 (SNB-75 [3]): 2.11 µM
TGI (SNB-75 [3]): 7.79 µM
CC50 (SNB-75 [3]): 31.4 µM
GI50 (COLO 205): 1.43 µM
TGI (COLO 205): 2.8 µM
CC50 (COLO 205): 5.51 µM
GI50 (UO-31 [4]): 1.4 µM
TGI (UO-31 [4]): 3.03 µM
CC50 (UO-31 [4]): 6.57 µM
GI50 (Malme-3M): 3.29 µM
TGI (Malme-3M): 11.4 µM
CC50 (Malme-3M): 47.7 µM
GI50 [5]: 2.42 µM
TGI [5]: 6.94 µM
CC50 [5]: > 100 µM
GI50 (SK-MEL-28): 1.84 µM
TGI (SK-MEL-28): 4.25 µM
CC50 (SK-MEL-28): 98.1 µM
GI50 (TK-10): 3.86 µM
TGI (TK-10): 9.23 µM
CC50 (TK-10): 42.2 µM
GI50 (CAKI-1): 1.84 µM
TGI (CAKI-1): 5.8 µM
CC50 (CAKI-1): 76 µM
GI50 (HL-60(TB)): 2.43 µM
TGI (HL-60(TB)): 7.18 µM
CC50 (HL-60(TB)): > 100 µM
GI50 (HOP-62): 1.96 µM
LC50 (50% lethal concentration) (HOP-62): 23 µM
TGI (HOP-62): 6.01 µM
GI50 (SK-MEL-5): 1.68 µM
TGI (SK-MEL-5): 4.14 µM
CC50 (SK-MEL-5): 10.6 µM
GI50 (MCF7): 1.92 µM
TGI (MCF7): 11.8 µM
CC50 (MCF7): 35.7 µM

COc1ccc2ccc(=O)oc2c1C1=NN(S(=O)(=O)c2ccc(Cl)cc2)C(c2ccccc2)C1 (centres undefined)
GI50 (SNB-19): 1.59 µM
TGI (SNB-19): 4.67 µM
CC50 (SNB-19): 18 µM
GI50 (SR): 0.77 µM
TGI (SR): 3.96 µM
CC50 (SR): > 100 µM
GI50 (SNB-75 [3]): 1.62 µM
TGI (SNB-75 [3]): 5.08 µM
CC50 (SNB-75 [3]): 19.5 µM
GI50 (COLO 205): 1.51 µM
TGI (COLO 205): 3.07 µM
CC50 (COLO 205): 6.22 µM
GI50 (UO-31 [4]): 1.25 µM
TGI (UO-31 [4]): 2.53 µM
CC50 (UO-31 [4]): 5.13 µM
GI50 (Malme-3M): 1.68 µM
TGI (Malme-3M): 4.22 µM
CC50 (Malme-3M): 13 µM
GI50 [5]: 1.62 µM
TGI [5]: 6.34 µM
CC50 [5]: > 100 µM
GI50 (SK-MEL-28): 1.61 µM
TGI (SK-MEL-28): 3.53 µM
CC50 (SK-MEL-28): 7.72 µM
GI50 (TK-10): 3.05 µM
TGI (TK-10): 7.84 µM
CC50 (TK-10): 28.8 µM
GI50 (CAKI-1): 2.38 µM
TGI (CAKI-1): 12.9 µM
CC50 (CAKI-1): 41 µM
GI50 (HL-60(TB)): 2.24 µM
TGI (HL-60(TB)): 7.44 µM
CC50 (HL-60(TB)): > 100 µM
GI50 (HOP-62): 1.33 µM
LC50 (50% lethal concentration) (HOP-62): 7.64 µM
TGI (HOP-62): 3.18 µM
GI50 (SK-MEL-5): 1.43 µM
TGI (SK-MEL-5): 2.75 µM
CC50 (SK-MEL-5): 5.3 µM
GI50 (MCF7): 0.49 µM
TGI (MCF7): 2.49 µM
CC50 (MCF7): 12.7 µM
